Reference: ChEMBL document CHEMBL1255434, “Heat stress cognate 70 host protein as a potential drug target against drug resistance in hepatitis B virus” (Antimicrob Agents Chemother, 2010)
≈ marks a conversion by molar mass, not a printed value. Calls of active or inactive are those of the source. No cut-off for these calls is given here.

What was measured:
[1] = Decrease in HscA70-mRNA expression in Hepatitis B virus infected in human HepG2(2.2.15) cells at 5.9 uM after 24-36 hrs by RT-PCR analysis; type: functional, cell-based
[2] = system: Hepatitis B virus; test: Antiviral activity against Hepatitis B virus infected in human HepG2(2.2.15) cells assessed as decrease in intracellular viral DNA level at 5.9 uM after 72 hrs by RT-PCR analysis; type: functional, organism-based
Outline: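 HepG2.2.15 cells were treated at 5.9, 23.6, 94.5 and 378 μM and 1.51 mM for 72 h. Intracellular HBV DNA was measured by real-time PCR, with Hsc70 mRNA by RT-PCR in parallel. Amounts were expressed relative to untreated cells, set as 1. Dot blot was used as confirmation. Means and SD.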

[3] = system: HepG2; test: Decrease in Hsc70- mRNA expression in human liver HepG2 cells at 0.23 to 0.94 mM after 24 hrs by RT-PCR analysis; type: functional, cell-based
Outline: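 Hsc70 mRNA by one-step SYBR Green qRT-PCR after 24 h treatment at 0.0625 or 0.25 mg/ml (0.23 and 0.94 mM), relative to untreated cells. More than 5 experiments; means and SD.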

[4] = Decrease in HscA90-mRNA expression in Hepatitis B virus infected in human HepG2(2.2.15) cells at 1.51 mM after 24 hrs by RT-PCR analysis; type: functional, cell-based
Outline: (§1)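 HepG2.2.15 cells at 0.4 mg/ml (1.51 mM). HspA4 and Hsp90 mRNA measured as host reference genes by one-step SYBR Green qRT-PCR, alongside Hsc70 mRNA and HBV DNA.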

[5] = Decrease in Luc mRNA expression in human sHepG2(2.2.15) cells expressing pLuc-3'UTR […] by RT-PCR analysis; type: functional, cell-based; parameters: scale not given: the % may be the effect or the level left; conditions: HepG2 2.2.15
[6] = Decrease in Hsc70- mRNA expression in Hepatitis B virus infected in human HepG2(2.2.15) cells at 1.51 mM after 72 hrs by RT-PCR analysis; type: functional, cell-based
Outline: (§2)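 Dose-response in HepG2.2.15 cells: 5.9, 23.6, 94.5 and 378 μM and 1.51 mM for 72 h. Hsc70 mRNA by qRT-PCR and intracellular HBV DNA by real-time PCR, each expressed relative to untreated cells (=1). HBV DNA also checked by dot blot. EC50 from this curve.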

[7] = system: Hepatitis B virus; test: Antiviral activity against Hepatitis B virus infected in human HepG2(2.2.15) cells assessed as reduction in viral DNA level at 23.6 uM to 1.51 mM after 72 hrs by RT-PCR analysis; type: functional; outline: as §2
[8] = system: Hepatitis B virus; test: Antiviral activity against Hepatitis B virus infected in human HepG2(2.2.15) cells assessed as decrease in supernatant viral DNA level at 1.51 mM after 36 hrs by RT-PCR analysis; type: functional; parameters: scale not given: the % may be the effect or the level left
[9] = system: Hepatitis B virus; test: Antiviral activity against Hepatitis B virus infected in human HepG2(2.2.15) cells assessed as reduction in viral DNA level at 113 uM continuous exposure measured after 7 months by RT-PCR analysis
[10] = Cytotoxicity against human HepG2(2.2.15) cells assessed as cell survival at 113 uM continuous exposure measured after 2 months; conditions: hepg2 2.2.15, 1461 h
[11] = system: Hepatitis B virus; test: Antiviral activity against entecavir-resistant Hepatitis B virus infected in human Huh-7 cells assessed as suppression of viral replication at 1.51 mM after 24 hrs by RT-PCR analysis; type: functional; conditions: Huh-7, 24 h
Outline: (§3)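 Huh-7 cells (10^5/well) were plated and incubated overnight. They were then transfected for 24 h with pcDNA3.1 carrying one HBV strain: Lamr (rtL180M+rtM204V), Advr (rtA181V+rtN236T) or Etvr (rtL180M+rtM204V+rtS202G). Medium was replaced with fresh medium containing 0.4 mg/ml (1.51 mM) for 24 h. Intracellular HBV DNA replicative intermediates were quantified by real-time PCR against untreated controls. Performed twice.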

[12] = Cytotoxicity against human HepG2(2.2.15) cells assessed as cell survival at 113 uM continuous exposure measured after 7 months; conditions: hepg2 2.2.15, 5113.5 h
[13] = Therapeutic index, ratio of CC50 for human sHepG2(2.2.15) cells to IC50 for Hepatitis B virus; type: cell-based; conditions: HepG2 2.2.15 cells
Outline: (§4)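 CC50 from MTT assay in HepG2.2.15 cells. Therapeutic ratio taken as CC50 over the anti-HBV EC50 from the 72 h dose-response measuring intracellular HBV DNA by real-time PCR.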

[14] = Half life in human blood; type: ADME, tissue-based
[15] = system: Hepatitis B virus; test: Antiviral activity against Hepatitis B virus infected in human HepG2(2.2.15) cells assessed as reduction in viral DNA level at 1.51 mM for 12, 24 or 36 hrs by RT-PCR analysis; type: functional, organism-based
Outline: (§5)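 HepG2.2.15 cells exposed to 0.4 mg/ml (1.51 mM) for 12, 24 or 36 h. Total RNA taken for HBV mRNA by one-step SYBR Green qRT-PCR; intracellular DNA isolated for HBV DNA by real-time PCR. Each value scaled to the mean of untreated cells set as 1.0. Three experiments; means and SD.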

[16] = Decrease in Hsc70-protein expression in Hepatitis B virus infected in human HepG2(2.2.15) cells at 1.51 mM after 24 hrs by Western blot analysis; type: functional, cell-based
Outline: (§6)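 HepG2.2.15 cells treated 24 h at 0.4 mg/ml (1.51 mM). Western blot: RIPA lysates with PMSF and protease inhibitors, SDS-PAGE, PVDF, 5% milk/TBST block 1 h at 37°C, mouse anti-Hsc70 monoclonal, HRP secondary, ECL. Flow cytometry: rabbit anti-Hsc70 with Cy5-labelled anti-rabbit secondary. Five experiments per assay.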

[17] = system: Hepatitis B virus; test: Antiviral activity against Hepatitis B virus infected in human HepG2(2.2.15) cells assessed as decrease in intracellular viral DNA level at 113 uM after 72 hrs by RT-PCR analysis in presence of entecavir; type: functional, organism-based
Outline: (§7)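 HepG2.2.15 cells (HBV genome-transfected, MEM + 10% FBS) treated 72 h with drug alone or in two-drug combination. Entecavir 0.6 μg/ml (2.16 μM), adefovir 3 μg/ml (5.9 μM), lamivudine 3 μg/ml (13 μM), oxymatrine 30 μg/ml (113 μM). Intracellular HBV DNA by SYBR Green real-time PCR, relative to untreated. Experiment repeated twice; means and SD, Student's t test.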

[18] = system: Hepatitis B virus; test: Antiviral activity against Hepatitis B virus infected in human HepG2(2.2.15) cells assessed as reduction in viral DNA level at 113 uM continuous exposure measured after 2 months by RT-PCR analysis
[19] = system: Hepatitis B virus; test: Antiviral activity against drug-resistant chronic Hepatitis B virus infected patients assessed as reduction in viral DNA at 0.4 g/day, po for 12 months; type: functional
[20] = system: HepG2 2.2.15; test: Reduction in Hsc70 mRNA half-life in Hepatitis B virus infected in human HepG2(2.2.15) cells at 1.51 mM after 24 hrs by RT-PCR analysis; type: functional; conditions: HepG2 2.2.15, 24 h
Outline: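 HepG2.2.15 cells treated or not with 0.4 mg/ml (1.51 mM) for 24 h, then actinomycin D 5 μg/ml added to block transcription. RNA harvested at intervals; Hsc70 mRNA by real-time RT-PCR, normalized to GAPDH. Percent remaining plotted against time to estimate T1/2. Repeated twice.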

[21] = system: Hepatitis B virus; test: Antiviral activity against Hepatitis B virus infected in human HepG2(2.2.15) cells assessed as reduction in genomic viral DNA at 23.6 uM to 1.51 mM after 24 hrs by RT-PCR analysis; type: functional; parameters: scale not given: the % may be the effect or the level left
[22] = system: Hepatitis B virus; test: Antiviral activity against Hepatitis B virus infected in human HepG2(2.2.15) cells assessed as reduction in viral DNA level by RT-PCR analysis; type: functional, organism-based
[23] = system: Hepatitis B virus; test: Antiviral activity against adefovir-resistant Hepatitis B virus infected in human Huh-7 cells assessed as suppression of viral replication at 1.51 mM after 24 hrs by RT-PCR analysis; type: functional; conditions: Huh-7, 24 h; outline: as §3
[24] = system: Hepatitis B virus; test: Antiviral activity against lamivudine-resistant Hepatitis B virus infected in human Huh-7 cells assessed as suppression of viral replication at 1.51 mM after 24 hrs by RT-PCR analysis; type: functional; conditions: Huh-7, 24 h; outline: as §3
[25] = Decrease in HscA4-mRNA expression in Hepatitis B virus infected in human HepG2(2.2.15) cells at 1.51 mM after 24 hrs by RT-PCR analysis; type: functional, cell-based; outline: as §1
[26] = Decrease in Luc mRNA expression in human sHepG2(2.2.15) cells expressing pLuc-5'UTR after 24 hrs by RT-PCR analysis; type: functional, cell-based; conditions: HepG2 2.2.15
Outline: (§8)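 HepG2.2.15 cells transfected 24 h with luciferase reporter pLuc (pcDNA3.0 backbone), pLuc-3′UTR or pLuc-5′UTR (Hsc70 UTR chimeras). Cells split into two dishes, incubated overnight, then given drug or dilution buffer. Total RNA taken 12 h later; Luc mRNA by real-time RT-PCR. Three experiments; means and SD.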

[27] = Decrease in Hsc70- mRNA expression in Hepatitis B virus infected in human HepG2(2.2.15) cells at 1.51 mM by RT-PCR analysis; type: functional, cell-based; conditions: TDE = time-dependent effect
[28] = system: Hepatitis B virus; test: Antiviral activity against Hepatitis B virus infected in human HepG2(2.2.15) cells assessed as reduction in viral DNA replicative intermediates at 23.6 uM to 1.51 mM after 24 hrs by RT-PCR analysis; type: functional
[29] = Cytotoxicity against human HepG2(2.2.15) cells assessed as cell growth at 1.51 mM after 36 hrs; type: cell-based; conditions: hepg2 2.2.15, 36 h, 1510 µM
Outline: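 HepG2.2.15 cell growth followed during 36 h exposure to 0.4 mg/ml (1.51 mM), compared with untreated cells; experiment repeated twice.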

[30] = Cytotoxicity against human HepG2(2.2.15) cells assessed as cell killing by MTT assay; type: cell-based; outline: as §4
[31] = system: Hepatitis B virus; test: Antiviral activity against Hepatitis B virus infected in human HepG2(2.2.15) cells assessed as reduction in viral mRNA level at 1.51 mM for 12, 24 or 36 hrs by RT-PCR analysis; type: functional, organism-based; outline: as §5
[32] = system: Hepatitis B virus; test: Antiviral activity against Hepatitis B virus infected in human HepG2(2.2.15) cells assessed as decrease in intracellular viral DNA level at 113 uM after 72 hrs by RT-PCR analysis in presence of adefovir; type: functional, organism-based; outline: as §7
[33] = Decrease in wild type Luc mRNA expression in human HepG2(2.2.15) cells after 24 hrs by RT-PCR analysis; type: functional, cell-based; outline: as §8
[34] = Decrease in Hsc70-protein expression in Hepatitis B virus infected in human HepG2(2.2.15) cells at 1.51 mM after 24 hrs by flow-cytometric assay; type: functional, cell-based; outline: as §6
[35] = system: Hepatitis B virus; test: Antiviral activity against Hepatitis B virus infected in human HepG2(2.2.15) cells assessed as decrease in intracellular viral DNA level at 1.51 mM after 36 hrs by RT-PCR analysis; type: functional; conditions: HepG2 2.2.15, 36 h
Outline: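 HepG2.2.15 cells (HBV full-genome transfected HepG2) in MEM with 10% FBS, exposed to 0.4 mg/ml (1.51 mM) for 36 h. Intracellular DNA (genomic plus HBV) isolated and HBV DNA quantified by SYBR Green real-time PCR. Values were normalised to the untreated-cell mean, set as 1.0. Run 3 times; means and SD.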

[36] = system: Hepatitis B virus; test: Antiviral activity against Hepatitis B virus infected in human HepG2(2.2.15) cells assessed as decrease in intracellular viral DNA level at 113 uM after 72 hrs by RT-PCR analysis; type: functional, organism-based; outline: as §7

## Nc1ncnc2c1ncn2CCOCP(=O)(O)O
[1]
  Activity: inactive
[2]
  Activity: Active

## O=C1CCC[C@@H]2[C@H]3CCC[N+]4([O-])CCC[C@@H](CN12)[C@@H]34 (stereo partly specified) [OXYMATRINE]
[3]
  Activity: Active
[4]
  Activity: inactive
[5]
  Activity: 50%
[6]
  Activity: inactive
[7]
  inhibition (INH): 43%
[8]
  Activity: 60%
[9]
  Activity: Active
[10]
  Activity: Non-toxic
[11]
  inhibition at 1510 µM: 62%
[12]
  Activity: Non-toxic
[13]
  selectivity ratio: > 100
[14]
  half-life: 144 min
[15]
  Activity: Active
[16]
  Activity: Active
[17]
  Activity: Active
[18]
  Activity: Active
[19]
  log10cfu: 1.5
[20]
  inhibition at 1510 µM: 50%
[21]
  Activity: 54%
[22]
  EC50: 31 µg/mL (≈ 117 µM)
[23]
  inhibition at 1510 µM: 62%
[24]
  inhibition at 1510 µM: 62%
[25]
  Activity: inactive
[26]
  Activity: inactive
[27]
  Activity: tde
[28]
  inhibition (INH): 75%
[29]
  Activity: Non-toxic
[30]
  MTT: 3.12 mg/mL
[31]
  Activity: inactive
[32]
  Activity: Active
[33]
  Activity: inactive
[34]
  Activity: Active
[35]
  inhibition at 1510 µM: 62%
[36]
  Activity: Active
